The values below come from ChEMBL document CHEMBL1806366, “Synthesis and structure-activity relationship of new 1,5-dialkyl-1,5-benzodiazepines as cholecystokinin-2 receptor antagonists” (Bioorg Med Chem, 2011).

Data set [1] deals with Mus musculus. Kind of data set: Anxiolytic activity in po dosed mouse measured after 60 mins post dose by black/white box test. The data set is classed as functional. The method in brief:
(§1)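 Mice dosed orally 60 min before testing, then placed in the centre of the illuminated white compartment of a two-part black/white box. Time spent exploring the white and black sides recorded; longer time in the white side read as anxiolytic effect. Model used for both potency and duration of action.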

Data set [2] can be described thus: Displacement of [3H]CCK8 from guinea pig brain CCK2 receptor by liquid scintillation counting. Also noted: species or system Cavia porcellus. The method in brief:
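Guinea pig brain membranes incubated at 25 °C with [³H]-CCK8s at 0.2 nM; nonspecific binding defined with L-365,260. Bound and free ligand separated by filtration over GF/C filters, then counted by liquid scintillation. Ki calculated using Bmax and KD from separate saturation binding isotherms.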
A general note: In a radioligand displacement assay an active substance lowers the binding of a labelled ligand.

A short description of data set [3]: Selectivity ratio of pKi for guinea pig brain CCK2 receptor to pKi for rat pancreas CCK1. The method in brief:
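Radioligand displacement binding to guinea pig brain membranes (CCK2, incubated at 25 °C) and rat pancreas membranes (CCK1, incubated at 37 °C) with 0.2 nM [³H]-CCK8s. Non-specific binding was defined with L-365,260 (CCK2) or L-364,718 (CCK1). Bound ligand was separated by GF/C filtration and counted by liquid scintillation. Ki values were derived for each subtype, with KD and Bmax taken from separate saturation isotherms.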

Data set [4] in a line: (§2) Volume of distribution in rat administered as methocel suspension. The data set is classed as ADME, organism-based. The following applies: in vivo.
In data set [5] the test system is Mus musculus. The data set can be described thus: Anxiolytic activity in po dosed mouse assessed as duration of action of the compound measured after 60 mins post dose by black/white box test. Format: functional. The method in brief:
as §1

A short description of data set [6]: Clearance in dog administered as methocel suspension. Format: ADME, organism-based, Canis lupus familiaris. The following applies: in vivo.
Data set [7] is described as follows: Clearance in rat administered as methocel suspension. The data set is classed as ADME, organism-based. Particulars: in vivo.
Data set [8] can be described thus: Volume of distribution in dog administered as methocel suspension. The data set is classed as ADME, organism-based, Canis lupus familiaris. The following applies: in vivo.
Data set [9] can be described thus: Half life in rat administered as methocel suspension. The data set is classed as ADME, organism-based. Particulars: in vivo.
A short description of data set [10]: Oral bioavailability in dog administered as methocel suspension. Format: ADME, organism-based, Canis lupus familiaris. The following applies: in vivo.
Data set [11] can be described thus: Solubility of the compound at pH 2.4. Format: physicochemical. Particulars: buffer.
For data set [12], the target named is T1, Cholecystokinin receptor type A (Rattus norvegicus, UniProt P30551).
T1 sequence (P30551 whole entry): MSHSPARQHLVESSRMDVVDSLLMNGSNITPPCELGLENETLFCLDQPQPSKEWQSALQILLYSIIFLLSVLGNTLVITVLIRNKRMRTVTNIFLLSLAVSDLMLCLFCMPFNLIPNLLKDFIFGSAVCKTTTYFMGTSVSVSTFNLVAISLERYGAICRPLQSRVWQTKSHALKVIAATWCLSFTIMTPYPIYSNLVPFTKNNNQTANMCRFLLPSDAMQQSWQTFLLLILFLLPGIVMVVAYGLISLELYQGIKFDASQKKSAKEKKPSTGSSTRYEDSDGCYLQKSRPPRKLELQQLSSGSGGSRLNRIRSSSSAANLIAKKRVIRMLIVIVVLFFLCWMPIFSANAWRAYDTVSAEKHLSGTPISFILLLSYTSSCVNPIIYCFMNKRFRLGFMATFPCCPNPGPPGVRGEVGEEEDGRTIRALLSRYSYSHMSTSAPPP
Kind of data set: Displacement of [3H]CCK8 from rat pancreas CCK1 receptor at by liquid scintillation counting. The essentials: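 Rat pancreas membranes incubated at 37 °C with [³H]-CCK8s at 0.2 nM; nonspecific binding defined with L-364,718. Bound and free ligand separated by filtration over GF/C filters, then counted by liquid scintillation. Ki calculated using Bmax and KD from separate saturation binding isotherms.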

Data set [13] is described as follows: (§3) Oral bioavailability in rat administered as methocel suspension. Format: ADME, organism-based. The following applies: in vivo.
The nature of data set [14]: Half life in dog administered as methocel suspension. Particulars: in vivo. Format: ADME, organism-based, Canis lupus familiaris.
The test system of data set [15] is Mus musculus. The data set can be described thus: Anxiolytic activity in mouse up to 300 ug/kg, po measured after 60 mins post dose by black/white box test. Format: functional, organism-based. The essentials:
as §1

Data set [16] deals with Rattus norvegicus. Described as §2. The data set is classed as ADME, organism-based. The following applies: in vivo.
In data set [17] the test system is Rattus norvegicus. Described as §3. Particulars: in vivo. The data set is classed as ADME, organism-based.
The mark [18] stands for this setting: Mus musculus, po, 1 h, read-out: ED50.

Converted amounts (≈) assume the structure as drawn. The source made the active and inactive calls. No cut-off for these calls is given here.

A word on the ED50: it is the dose that gives a 50% effect, or the effect in half of the subjects. For `O=C(Nc1ccccc1)N[C@@H]1C(=O)N(CC23CC4CC(CC(C4)C2)C3)c2ccccc2N(c2ccccc2)C1=O`, the ED50 in [1] (setting [18]) is 0.05 µg/kg.

As usually defined, the pKi is the negative decadic logarithm of the Ki, by convention in mol/L. Low readings indicate a large Ki, high ones a small Ki. The Vd is a proportionality between amount in the body and measured concentration, not a real space. Read a low Vd as little distribution into tissue. Broadly, the clearance is a measure of how efficiently the substance is removed, as volume per time. By half-life is commonly meant the time in which the quantity being followed falls by half. Low readings indicate rapid decline, high ones slow decline. As usually defined, the bioavailability is dose-corrected exposure relative to a reference, in per cent. Low values mean poor availability, high ones good availability. As usually defined, the solubility is the concentration that dissolves in the medium under given conditions. For orientation: Ki means the equilibrium dissociation constant of an inhibitor or competing ligand from its target. The low end stands for a stronger hold on the target, the high end for a looser hold on the target. As to `CC(C)CCN1C(=O)C(NC(=O)Nc2ccccc2)C(=O)N(CCN2CCOCC2)c2ccccc21` (racemic), in data set [2], the pKi was 8.54. Also, in [3], the Ki selectivity ratio (CCK1 Ki / CCK2 Ki) worked out at 234. Further, the values for the Vd in data set [4] and in [8] were 1.1 L/kg and 1 L/kg, respectively. Besides, the Time in data set [5] was 2 h. Besides, the clearance in [6] is 14 mL/min; in [7], 34 mL/min. Besides, the figures for the half-life in data set [9] and in [14] were 22.8 min and 54 min, respectively. Besides, the bioavailability in data set [10] came out at 36%; in data set [13], 18%. Also, the solubility in data set [11] (read-out: solubility) amounted to 450 µg/mL (≈ 912 µM). This compound gave an inhibition constant Ki in [12] of 0.676 µM. Further, the ED50 in data set [1] (setting [18]) came to 0.011 µg/kg.

Compound `CC(C)CCN1C(=O)C(NC(=O)Nc2ccc(O)cc2)C(=O)N(CCN2CCOCC2)c2ccccc21` (racemic) returned a pKi in data set [2] of 8.13. The Ki selectivity ratio (CCK1 Ki / CCK2 Ki) in data set [3] turned out to be 1120. Besides, the result in [15] was inactive. Moreover, in data set [11] (read-out: solubility), the solubility amounted to 450 µg/mL (≈ 883 µM). The affinity in data set [12], expressed as Ki, was 8.32 µM.

In turn, `CC(C)CCN1C(=O)C(NC(=O)Nc2ccccc2)C(=O)N(CCN(C)C)c2ccccc21` (racemic) yielded a pKi in data set [2] of 8.36. Moreover, the Ki selectivity ratio (CCK1 Ki / CCK2 Ki) in [3] turned out to be 759. For the same compound, the Vd was 3.1 L/kg in data set [4] and 2.5 L/kg in data set [8]. For the same compound, in data set [5], the Time was determined as 2 h. Also, the figures for the clearance in data set [6] and in data set [7] were 23 mL/min and 37 mL/min, respectively. The half-life is 60 min in data set [9] and 78 min in data set [14]. Further, the bioavailability was 40% in [10] and 20% in [13]. Moreover, the solubility in data set [11] (read-out: solubility) worked out at 850 µg/mL (≈ 1880 µM). The Ki in [12] was 3.31 µM. Also, the ED50 in data set [1] (setting [18]) was 0.041 µg/kg.

Consider `CCN(CC)CCN1C(=O)C(NC(=O)Nc2ccccc2)C(=O)N(CCC(C)C)c2ccccc21` (racemic), for which the negative logarithm of the Ki (pKi) in data set [2] is given as 8.8. Also, in data set [3], the Ki selectivity ratio (CCK1 Ki / CCK2 Ki) came to 2570. In addition, the affinity in data set [12] corresponds to a Ki of 4.07 µM. Moreover, in [1] (setting [18]), the ED50 is 0.0006 µg/kg.

For `O=C(Nc1ccccc1)NC1C(=O)N(CCN2CCOCC2)c2ccccc2N(CC23CC4CC(CC(C4)C2)C3)C1=O` (racemic), the negative logarithm of the Ki (pKi) in data set [2] is listed as 9.24. The Vd amounted to 1 L/kg in data set [4] and 4.8 L/kg in data set [8]. Also, the clearance in [6] worked out at 34 mL/min; in data set [7] it was 12 mL/min. Further, the half-life in [9] was 66 min; in data set [14], 96 min. Also, the bioavailability in [10] was determined as 9%; in data set [13] it was 13%. The solubility in data set [11] amounted to 230 µg/mL (≈ 402 µM). In data set [12], this compound had an inhibition constant (Ki) of 2.04 µM. In data set [1], this compound registered an ED50 of 0.001 µg/kg.

In data set [2], `CN(C)CCN1C(=O)C(NC(=O)Nc2ccccc2)C(=O)N(CC23CC4CC(CC(C4)C2)C3)c2ccccc21` (racemic) gave a pKi of 9. In [3], the Ki selectivity ratio (CCK1 Ki / CCK2 Ki) was determined as 3240. This compound yielded a Vd in data set [4] of 2.7 L/kg. For the same compound, the Time in data set [5] is 4 h. The compound further came in with a clearance in data set [7] of 28 mL/min. The compound also gave a half-life in [9] of 66 min. In addition, the solubility in data set [11] (read-out: solubility) came out at 850 µg/mL (≈ 1600 µM). Besides, in data set [12], the affinity, expressed as Ki, was 3.24 µM. Moreover, the bioavailability in data set [13] stood at 5%. Besides, the ED50 in data set [1] (setting [18]) amounted to 0.004 µg/kg.

With `O=C(Nc1ccccc1)NC1C(=O)N(CCN2CCOCC2)c2ccccc2N(CC23CC4CC(CC(C4)C2)C3)C1=O` (single isomer, unassigned; (-)), the pKi in data set [2] was determined as 9.64. In addition, the volume of distribution (Vd) in data set [16] came out at 1.1 L/kg. Moreover, in data set [5], the Time came out at 4 h. Further, the solubility in data set [11] (read-out: solubility) was 230 µg/mL (≈ 402 µM). The same compound showed a Ki in data set [12] of 2.04 µM. The compound further came in with a F in [17] of 10%. Also, the ED50 in [1] (setting [18]) was 0.002 µg/kg.

For `O=C(Nc1ccccc1)NC1C(=O)N(CCN2CCOCC2)c2cc(F)ccc2N(CC23CC4CC(CC(C4)C2)C3)C1=O` (single isomer, unassigned; (-)), the pKi in data set [2] was 8.52. For the same compound, the Vd in data set [4] came to 2.2 L/kg. Besides, the Time in data set [5] is 4 h. Moreover, the clearance in [7] amounted to 23 mL/min. The same compound gave a half-life in data set [9] of 66 min. The solubility in data set [11] (read-out: solubility) worked out at 360 µg/mL (≈ 610 µM). The Ki in data set [12] was 3.09 µM. In data set [13], this compound displayed a bioavailability of 5%. The ED50 in data set [1] (setting [18]) worked out at 0.08 µg/kg.
